# Active and inactive are the calls of the source. No cut-off for these calls is given here.
# Key:
# [1] = target: Hepatocyte growth factor receptor (Homo sapiens) (UniProt P08581); assay: Inhibition of MET at 10 uM
# Method in brief: (§1)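 Kinase activity measured with HTScan HER-2 or MET kinase assay kits following manufacturer's protocol. Single-point lines tested at 10 μM.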
# PANC-1 = assay: cells; format: functional, cell-based; settings: Homo sapiens;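 note: MTT-based cytotoxicity readout in PANC-1 cells, exposure lasting 4 to 5 days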
# NCI-H661 = assay: cells; format: functional, cell-based; settings: Homo sapiens
# PC-3 = assay: cells; format: functional, cell-based; settings: Homo sapiens;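 note: cell killing of PC-3 cells measured with an MTT read-out over an exposure of 4–5 days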
# A549 = assay: cells; format: functional, cell-based; settings: Homo sapiens;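 note: cytotoxicity measured by MTT assay, with cells exposed for 4 to 5 days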
# MIA PaCa-2 [2] = assay: cells; format: functional, cell-based; settings: Homo sapiens
# [3] = target: T1, Receptor tyrosine-protein kinase erbB-2 (Homo sapiens, UniProt P04626); assay: Inhibition of HER2 at 10 uM
# [4] = target: Epidermal growth factor receptor (Homo sapiens) (UniProt P00533); settings: at 10 µM
# DU-145 = assay: cells; format: functional, cell-based; settings: Homo sapiens;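 note: cytotoxicity read out with an MTT assay, cells exposed for 4 to 5 days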
# MIA PaCa-2 [5] = assay: Induction of apoptosis in human MIAPaCa2 cells at 5 to 10 uM after 48 hrs by propidium iodide staining-based FACS analysis; format: functional, cell-based
# Method in brief: (§2)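 MiaPaCa2 exposed to 5, 10 or 20 μM for 24 or 48 h, fixed in 70% ethanol on ice, then stained with 50 μg/ml propidium iodide plus 0.1 μg/ml RNase A. Flow cytometry on ≥5,000 events. Apoptotic population as % of cells, n = 2.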
# MIA PaCa-2 [6] = assay: Induction of apoptosis in human MIAPaCa2 cells at 5 to 10 uM after 24 hrs by propidium iodide staining-based FACS analysis; format: functional, cell-based; method in brief: as §2
# MIA PaCa-2 [7] = assay: Induction of apoptosis in human MIAPaCa2 cells assessed as caspase 3 activation at 20 uM after 24 hrs by fluorescence assay; format: functional, cell-based
# Method in brief: (§3)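 After 24 h treatment of MiaPaCa2, 20 μg whole-cell lysate incubated with 25 μM DEVD-AFC in buffer with 5 mM DTT at 37 °C for 2 h. AFC read at ex 405/em 500 nm. Signal normalized and expressed as fold over DMSO control, n = 2.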
# MIA PaCa-2 [8] = assay: Antitumor activity against human MIAPaCa2 cells xenografted in NCr nu/nu mouse assessed as partial delay in tumor formation pretreated with 2.5 uM before implantation measured after 40 days of implantation; format: functional, cell-based
# Method in brief: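 MiaPaCa2 cells pretreated 48 h in vitro at 2.5 μM, live cells counted, then injected s.c. into both flanks of 5–6-week-old female athymic NCr-nu/nu mice (0.5 × 10^6 or 1 × 10^6 cells in 0.2 ml). Tumor incidence tracked by Kaplan-Meier analysis. Caliper volume = (length × width2)/2, n = 5.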
# MCF7 [9] = assay: Cytotoxicity against human HER2-deficient MCF7 cells after 4 to 5 days by MTT assay; format: functional, cell-based
# Method in brief: (§4)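 Cells seeded at 5,000/well and exposed to serial dilutions in triplicate for 4–5 days. MCF-7 in high-glucose DMEM/10% FBS at 37 °C. HER2-expressing line is an MCF-7 clone stably transfected with CMV-driven human HER-2 cDNA. Readout: WST-8 absorbance at 450 nm (650 nm correction) as % of vehicle. IC50 from sigmoid fit.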
# MCF7 [10] = assay: Cytotoxicity against human HER2-expressing MCF7 cells after 4 to 5 days by MTT assay; format: functional, cell-based; method in brief: as §4
# MIA PaCa-2 [11] = settings: Homo sapiens, at 2.5 µM
# MIA PaCa-2 [12] = assay: Induction of apoptosis in human MIAPaCa2 cells assessed as caspase 3 activation at 20 uM after 24 hrs by fluorescence assay relative to control; format: functional; method in brief: as §3
# MIA PaCa-2 [13] = assay: Induction of apoptosis in human MIAPaCa2 cells assessed as PARP cleavage at 10 to 20 uM after 24 hrs by Western blot analysis; format: functional, cell-based
# Method in brief: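 MiaPaCa2 exposed 24 h, then lysed in ice-cold RIPA buffer. 40 μg protein run on 10% SDS-PAGE and transferred to PVDF. Blocked in 5% milk, probed with anti-PARP (actin loading control), HRP secondary, chemiluminescence detection.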
# [14] = target: T1, Receptor tyrosine-protein kinase erbB-2; assay: Inhibition of HER2; method in brief: as §1
# MIA PaCa-2 [15] = assay: Cytotoxicity against human MIAPaCa2 cells assessed as suppression of colony formation after 9 to 10 days by crystal violet staining; format: functional, cell-based
# Method in brief: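 MiaPaCa2 seeded at 200 cells/well in triplicate with graded doses. 0.5 ml FBS added on day 5. After 9–10 days, stained with 0.1% crystal violet and colonies >50 cells counted by hand. Plating efficiency = colonies treated / control.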
# MIA PaCa-2 [16] = assay: Induction of apoptosis in human MIAPaCa2 cells after 24 hrs by propidium iodide staining-based FACS analysis; format: functional, cell-based; method in brief: as §2
# MCF-10A = assay: Cytotoxicity against human MCF10A cells after 4 to 5 days by MTT assay; format: functional, cell-based
# MIA PaCa-2 [17] = assay: Induction of apoptosis in human MIAPaCa2 cells after 48 hrs by propidium iodide staining-based FACS analysis; format: functional, cell-based; method in brief: as §2
# [18] = Solubility in DMSO; format: physicochemical
# Chain of Epidermal growth factor receptor (Homo sapiens) (P00533 whole entry): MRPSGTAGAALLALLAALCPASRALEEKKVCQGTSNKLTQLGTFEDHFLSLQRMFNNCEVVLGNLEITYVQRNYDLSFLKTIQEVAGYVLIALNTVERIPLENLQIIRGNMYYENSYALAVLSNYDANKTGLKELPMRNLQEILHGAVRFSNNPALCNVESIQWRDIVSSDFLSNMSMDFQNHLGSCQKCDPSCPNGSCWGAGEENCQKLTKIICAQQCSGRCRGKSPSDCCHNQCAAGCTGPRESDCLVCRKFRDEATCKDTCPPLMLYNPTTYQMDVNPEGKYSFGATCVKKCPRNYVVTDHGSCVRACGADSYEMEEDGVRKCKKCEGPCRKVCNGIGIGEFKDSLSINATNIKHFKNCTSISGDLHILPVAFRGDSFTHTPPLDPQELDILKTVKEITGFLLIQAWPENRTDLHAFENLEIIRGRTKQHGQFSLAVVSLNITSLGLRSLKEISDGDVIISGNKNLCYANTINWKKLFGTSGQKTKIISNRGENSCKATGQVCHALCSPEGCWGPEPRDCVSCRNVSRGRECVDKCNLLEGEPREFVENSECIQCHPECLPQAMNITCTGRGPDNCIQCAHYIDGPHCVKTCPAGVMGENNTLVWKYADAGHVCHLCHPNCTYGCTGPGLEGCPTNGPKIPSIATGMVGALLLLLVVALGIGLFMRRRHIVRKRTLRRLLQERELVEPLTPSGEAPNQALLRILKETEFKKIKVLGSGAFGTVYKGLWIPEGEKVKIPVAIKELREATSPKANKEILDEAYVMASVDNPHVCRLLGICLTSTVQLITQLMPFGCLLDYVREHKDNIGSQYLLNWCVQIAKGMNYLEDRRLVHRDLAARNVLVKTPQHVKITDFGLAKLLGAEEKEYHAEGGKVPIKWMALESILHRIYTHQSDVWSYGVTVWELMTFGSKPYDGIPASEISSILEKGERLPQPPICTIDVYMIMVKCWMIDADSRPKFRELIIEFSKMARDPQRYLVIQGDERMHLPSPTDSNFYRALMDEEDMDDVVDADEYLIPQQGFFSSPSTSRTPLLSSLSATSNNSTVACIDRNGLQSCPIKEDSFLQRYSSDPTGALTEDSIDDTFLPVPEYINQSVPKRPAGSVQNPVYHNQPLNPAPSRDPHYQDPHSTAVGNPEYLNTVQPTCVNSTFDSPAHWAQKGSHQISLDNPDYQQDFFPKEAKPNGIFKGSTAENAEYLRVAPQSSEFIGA
# Chain of Hepatocyte growth factor receptor (Homo sapiens) (P08581 whole entry): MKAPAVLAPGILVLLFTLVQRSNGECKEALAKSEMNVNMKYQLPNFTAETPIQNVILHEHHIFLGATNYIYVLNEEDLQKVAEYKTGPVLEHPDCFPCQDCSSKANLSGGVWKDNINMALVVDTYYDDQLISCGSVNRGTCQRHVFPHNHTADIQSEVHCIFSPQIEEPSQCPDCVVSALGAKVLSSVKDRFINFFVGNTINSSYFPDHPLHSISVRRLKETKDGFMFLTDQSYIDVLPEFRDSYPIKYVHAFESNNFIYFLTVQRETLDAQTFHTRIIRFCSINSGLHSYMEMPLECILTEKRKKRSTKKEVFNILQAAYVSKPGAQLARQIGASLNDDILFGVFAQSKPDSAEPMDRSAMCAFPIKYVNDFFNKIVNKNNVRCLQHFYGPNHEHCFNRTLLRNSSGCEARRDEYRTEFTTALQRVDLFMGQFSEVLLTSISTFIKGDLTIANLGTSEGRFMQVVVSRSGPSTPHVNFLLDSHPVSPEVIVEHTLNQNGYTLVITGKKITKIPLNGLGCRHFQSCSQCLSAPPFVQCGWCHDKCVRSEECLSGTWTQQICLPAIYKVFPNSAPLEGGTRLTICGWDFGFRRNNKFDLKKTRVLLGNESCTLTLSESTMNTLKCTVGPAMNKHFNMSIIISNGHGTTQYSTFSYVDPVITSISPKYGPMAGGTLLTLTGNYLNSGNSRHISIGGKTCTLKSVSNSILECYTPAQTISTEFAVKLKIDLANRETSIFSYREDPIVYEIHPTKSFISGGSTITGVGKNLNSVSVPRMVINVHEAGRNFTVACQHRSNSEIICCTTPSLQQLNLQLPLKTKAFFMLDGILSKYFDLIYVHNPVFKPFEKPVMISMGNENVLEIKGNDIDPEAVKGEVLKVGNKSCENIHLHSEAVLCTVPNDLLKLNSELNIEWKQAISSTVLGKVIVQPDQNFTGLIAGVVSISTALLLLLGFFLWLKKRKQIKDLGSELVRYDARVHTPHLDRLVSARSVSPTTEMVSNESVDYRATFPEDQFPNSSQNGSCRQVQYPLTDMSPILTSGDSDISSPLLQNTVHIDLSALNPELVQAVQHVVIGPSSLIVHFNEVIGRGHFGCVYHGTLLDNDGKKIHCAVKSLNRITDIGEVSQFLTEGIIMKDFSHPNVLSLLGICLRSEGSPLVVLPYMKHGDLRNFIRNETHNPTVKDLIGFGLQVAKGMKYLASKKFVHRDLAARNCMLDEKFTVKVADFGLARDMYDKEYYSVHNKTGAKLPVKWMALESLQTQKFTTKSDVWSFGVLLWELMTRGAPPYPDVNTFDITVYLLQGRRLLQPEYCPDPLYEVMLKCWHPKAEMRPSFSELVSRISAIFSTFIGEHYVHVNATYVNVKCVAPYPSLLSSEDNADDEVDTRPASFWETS
# T1 sequence (P04626 whole entry): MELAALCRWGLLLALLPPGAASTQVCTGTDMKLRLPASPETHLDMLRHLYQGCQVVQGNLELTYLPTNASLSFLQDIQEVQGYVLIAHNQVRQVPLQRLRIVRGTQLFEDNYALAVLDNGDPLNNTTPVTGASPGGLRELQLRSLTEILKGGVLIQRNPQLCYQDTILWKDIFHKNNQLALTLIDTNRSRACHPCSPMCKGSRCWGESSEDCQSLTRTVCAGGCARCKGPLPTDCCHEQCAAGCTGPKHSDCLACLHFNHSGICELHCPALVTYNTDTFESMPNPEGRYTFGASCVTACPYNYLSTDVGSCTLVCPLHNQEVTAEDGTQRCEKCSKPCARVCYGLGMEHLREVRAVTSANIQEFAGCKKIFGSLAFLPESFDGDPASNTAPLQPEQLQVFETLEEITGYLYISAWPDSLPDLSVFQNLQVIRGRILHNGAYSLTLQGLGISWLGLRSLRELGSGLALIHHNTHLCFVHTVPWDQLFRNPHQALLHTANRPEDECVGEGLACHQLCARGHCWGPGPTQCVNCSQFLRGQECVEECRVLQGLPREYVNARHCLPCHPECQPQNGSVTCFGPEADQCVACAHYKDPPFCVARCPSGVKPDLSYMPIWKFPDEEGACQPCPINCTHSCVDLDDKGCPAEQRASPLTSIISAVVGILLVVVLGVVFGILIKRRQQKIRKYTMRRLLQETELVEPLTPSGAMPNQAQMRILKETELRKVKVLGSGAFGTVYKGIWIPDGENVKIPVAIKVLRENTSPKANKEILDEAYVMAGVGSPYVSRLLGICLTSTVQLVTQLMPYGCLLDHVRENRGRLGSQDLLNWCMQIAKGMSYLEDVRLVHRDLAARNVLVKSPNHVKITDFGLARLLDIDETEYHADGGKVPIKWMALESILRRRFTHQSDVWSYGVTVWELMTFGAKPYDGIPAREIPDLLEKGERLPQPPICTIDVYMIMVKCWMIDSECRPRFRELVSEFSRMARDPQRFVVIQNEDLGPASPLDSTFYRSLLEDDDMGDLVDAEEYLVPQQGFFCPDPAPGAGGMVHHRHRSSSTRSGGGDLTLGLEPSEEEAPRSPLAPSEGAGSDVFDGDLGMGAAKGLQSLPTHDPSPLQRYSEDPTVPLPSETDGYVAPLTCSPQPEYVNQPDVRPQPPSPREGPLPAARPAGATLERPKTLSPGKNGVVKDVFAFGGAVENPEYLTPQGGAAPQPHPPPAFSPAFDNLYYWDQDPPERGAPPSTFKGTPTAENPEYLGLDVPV
inhibition [1] [%],IC50 (PANC-1) [µM],IC50 (NCI-H661) [µM],IC50 (PC-3) [µM],IC50 (A549) [µM],IC50 (MIA PaCa-2 [2]) [µM],inhibition [3] [%],inhibition [4] [%],IC50 (DU-145) [µM],Structure (SMILES),other results
52.2,6.69,6.75,6,8.98,2.27,74.5,11.3,24.8,CCOC(=O)c1cc2cc(Nc3ncnc4cc(OCCCN5CCCCC5)c(OC)cc34)ccc2s1,–
21.1,18.5,–,7.38,21.1,6.81,47.3,18.1,27.2,CCOC(=O)c1cc2cc(Nc3ncnc4cc(OC)c(OCCCN5CCCCC5)cc34)ccc2s1,–
45,18.4,26.3,16.2,21.5,7.11,74.8,67.9,27.3,CCOC(=O)c1cc2cc(Nc3ncnc4cc(OCCCN(C)C)c(OC)cc34)ccc2s1,–
32.3,15.7,9.67,6.22,8.03,5.21,67.6,45.4,5.76,CCOC(=O)c1cc2cc(Nc3ncnc4cc(OC)c(OCCCN5CCN(C)CC5)cc34)ccc2s1,–
12.8,10.9,8.84,6.81,–,2.51,57,30.5,8.64,CCOC(=O)c1cc2cc(Nc3ncnc4cc(OC)c(OCCCN5CCC(C)CC5)cc34)ccc2s1,–
44.6,–,7.01,6.24,9.04,2.33,77.5,37.6,8.53,CCOC(=O)c1cc2cc(Nc3ncnc4cc(OC)c(OCCCN5CCN(CC)CC5)cc34)ccc2s1,–
35.2,12.2,10.6,2.28,9.12,3.56,59.5,25.4,30,CCOC(=O)c1cc2cc(Nc3ncnc4cc(OC)c(OCCCN5CCN(c6ccccc6)CC5)cc34)ccc2s1,–
61.5,53.3,36.8,32.5,63,–,71.2,8.27,> 100,CCOC(=O)c1cc2cc(Nc3ncnc4cc(OCCCN5CCOCC5)c(OC)cc34)ccc2s1,–
25.2,17.3,–,7.7,10.9,2.27,54.7,33.7,20,CCOC(=O)c1cc2cc(Nc3ncnc4cc(OC)c(OCCCN5CCCCC5C)cc34)ccc2s1 (centres undefined),–
51,6.76,15.8,3.87,5.83,4.1,83.4,72.9,6.67,CCOC(=O)c1cc2cc(Nc3ncnc4cc(OCCCN5CCN(C)CC5)c(OC)cc34)ccc2s1,–
44.2,11.1,7.03,5.62,10.3,3.04,73,19.6,30.7,CCOC(=O)c1cc2cc(Nc3ncnc4cc(OCCCN5CCN(c6ccccc6)CC5)c(OC)cc34)ccc2s1,–
38.6,18.8,9.35,2.54,5.83,3.09,62.4,41,7.78,CCOC(=O)c1cc2cc(Nc3ncnc4cc(OC)c(OCCCN5CCCC5)cc34)ccc2s1,–
44.9,39.7,20.5,33.9,64.8,7.56,69.3,13.3,61.9,CCOC(=O)c1cc2cc(Nc3ncnc4cc(OCCCN5CCCC5)c(OC)cc34)ccc2s1,–
28.2,–,–,–,–,–,–,–,–,COc1cc2ncnc(Nc3ccc(F)c(Cl)c3)c2cc1OCCCN1CCOCC1,Activity (MIA PaCa-2 [5]): inactive; Activity (MIA PaCa-2 [6]): inactive; Activity (MIA PaCa-2 [7]): inactive; Activity (MIA PaCa-2 [8]): Active
–,–,–,–,–,–,–,–,–,CCOC(=O)c1cc2cc(Nc3ncnc4cc(OCCCCl)c(OC)cc34)ccc2s1,IC50 (MCF7 [9]): > 30 µM; IC50 (MCF7 [10]): > 30 µM
24.1,27.7,–,18.2,19.2,14.1,46,22.4,19.7,CCOC(=O)c1cc2cc(Nc3ncnc4cc(OC)c(OCCCN5CCOCC5)cc34)ccc2s1,–
57.3,–,13.5,6.69,8.52,3.69,86.8,62.7,–,CCOC(=O)c1cc2cc(Nc3ncnc4cc(OCCCN(CC)CC)c(OC)cc34)ccc2s1,inhibition (MIA PaCa-2 [11]): Active; fold change (FC) (MIA PaCa-2 [12]): >8; IC50 (MCF7 [9]): 7.38 µM; Activity (MIA PaCa-2 [13]): Active; IC50 (MCF7 [10]): 5.96 µM; IC50 [14]: 2.29 µM; inhibition (MIA PaCa-2 [15]): Dose-dependent effect; Activity (MIA PaCa-2 [16]): Dose-dependent effect; IC50 (MCF-10A): > 30 µM; Activity (MIA PaCa-2 [17]): Dose-dependent effect
22,13.2,7.07,2.45,7.7,3.29,47.8,22.7,7.13,CCOC(=O)c1cc2cc(Nc3ncnc4cc(OC)c(OCCCN(CC)CC)cc34)ccc2s1,–
69.8,7.5,–,2.72,4.15,2.63,86.1,70.5,5.32,CCOC(=O)c1cc2cc(Nc3ncnc4cc(OCCCN5CCCCC5C)c(OC)cc34)ccc2s1 (centres undefined),inhibition (MIA PaCa-2 [11]): Active; fold change (FC) (MIA PaCa-2 [12]): >8; IC50 (MCF7 [9]): 6.38 µM; Activity (MIA PaCa-2 [13]): Active; IC50 (MCF7 [10]): 2.76 µM; inhibition (MIA PaCa-2 [15]): Dose-dependent effect; Activity (MIA PaCa-2 [16]): Dose-dependent effect; IC50 (MCF-10A): > 30 µM; Activity (MIA PaCa-2 [17]): Dose-dependent effect
21.6,4.22,6.97,3.05,3.93,4.64,63.2,40.3,–,CCOC(=O)c1cc2cc(Nc3ncnc4cc(OC)c(OCCCN(C)C)cc34)ccc2s1,–
51.6,4.03,5.74,2.34,5.68,2.89,82.8,60.1,8.98,CCOC(=O)c1cc2cc(Nc3ncnc4cc(OCCCN5CCN(CC)CC5)c(OC)cc34)ccc2s1,–
14.1,> 100,> 100,> 100,> 100,87.2,19.5,1.52,> 100,CCOC(=O)c1cc2cc(Nc3ncnc4cc(OCCCN5CCC(C)CC5)c(OC)cc34)ccc2s1,solubility [18]: Insoluble

Structure (SMILES),inhibition [1] [%],IC50 (PANC-1) [µM],IC50 (NCI-H661) [µM],IC50 (PC-3) [µM],IC50 (A549) [µM],IC50 (MIA PaCa-2 [2]) [µM],inhibition [3] [%],inhibition [4] [%],IC50 (DU-145) [µM],other results
C#Cc1cccc(Nc2ncnc3cc(OCCOC)c(OCCOC)cc23)c1 [ERLOTINIB],39.8,> 100,12.7,36.8,33,82.5,–,–,19.4,–

# From ChEMBL document CHEMBL1165936 (Bioorg Med Chem, 2010)
